Measured values published in ChEMBL document CHEMBL3632461 (J Med Chem, 2015).

How the values were obtained:
[1] = Drug metabolism assessed as formation of 5-(2,4-dimethoxyphenyl)-7-oxo-2,3,4,7-tetrahydrooxazolo[3,2-a]pyrimidin-4-ium at 10 uM after 60 mins by LC-MS/MS analysis in presence of human MPO/H2O2/Cl-; assay type: physicochemical; conditions: 1 h
In short: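 Also incubated at 10 μM in a human MPO/H₂O₂/Cl⁻ system. Parent and cyclic ether product tracked by LC−MS/MS using retention time and MH⁺.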

[2] = Plasma clearance in CD-1 mouse at 1 mg/kg, iv and 3 or 5 mg/kg, po; assay type: ADME, organism-based
In short: (§1)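 Male CD-1 mice (25−35 g), cannulated Wistar-Han rats (250 g), beagle dogs (12 kg) and cynomolgus monkeys (7 kg), fasted overnight and fed 1.0 or 2.0 h after dosing. iv 1 mg/kg in saline or 12% sulfobutyl ether β-cyclodextrin; po 3 or 5 mg/kg in 0.5% methylcellulose. Parameters calculated from plasma concentration−time data; mean ± SD for n = 3, individual values for n = 2.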

[3] = Plasma clearance in cynomolgus monkey at 1 mg/kg, iv and 3 or 5 mg/kg, po; assay type: ADME, organism-based, Macaca fascicularis; in short: as §1
[4] = Elimination half life in cynomolgus monkey at 1 mg/kg, iv and 3 or 5 mg/kg, po; assay type: ADME, organism-based, Macaca fascicularis; conditions: in vivo; in short: as §1
[5] = Oral bioavailability in CD-1 mouse at 3 or 5 mg/kg; assay type: ADME, organism-based; conditions: in vivo
In short: (§2)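 Male CD-1 mice, Wistar-Han rats, beagle dogs and cynomolgus monkeys, fasted overnight and fed after dosing. Given po at 3 or 5 mg/kg in 0.5% methylcellulose, with an iv reference dose of 1 mg/kg. Bioavailability derived from plasma concentration−time data; mean ± SD (n = 3) or individual values (n = 2).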

[6] = Oral bioavailability in cynomolgus monkey at 3 or 5 mg/kg; assay type: ADME, organism-based, Macaca fascicularis; conditions: in vivo; in short: as §2
[7] = Fraction unbound in mouse plasma at 2 uM by equilibrium dialysis method; assay type: ADME, cell-free
In short: (§3)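 Compound at 2 μM in mouse, rat, dog, monkey or human plasma; unbound fraction measured by equilibrium dialysis and reported as a mean.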

[8] = Fraction unbound in rat plasma at 2 uM by equilibrium dialysis method; assay type: ADME, cell-free; in short: as §3
[9] = Fraction unbound in dog plasma at 2 uM by equilibrium dialysis method; assay type: ADME, cell-free, Canis lupus familiaris; in short: as §3
[10] = Fraction unbound in monkey plasma at 2 uM by equilibrium dialysis method; assay type: ADME, cell-free, Macaca mulatta; conditions: rhesus monkey; in short: as §3
[11] = biological target: T1, Cytochrome P450 1A2 (Homo sapiens, UniProt P05177); test: Reversible inhibition of CYP1A2 phenacetin O-deethylase activity in human liver microsomes by LC-MS/MS analysis; assay type: ADME
T1 sequence (P05177 whole entry): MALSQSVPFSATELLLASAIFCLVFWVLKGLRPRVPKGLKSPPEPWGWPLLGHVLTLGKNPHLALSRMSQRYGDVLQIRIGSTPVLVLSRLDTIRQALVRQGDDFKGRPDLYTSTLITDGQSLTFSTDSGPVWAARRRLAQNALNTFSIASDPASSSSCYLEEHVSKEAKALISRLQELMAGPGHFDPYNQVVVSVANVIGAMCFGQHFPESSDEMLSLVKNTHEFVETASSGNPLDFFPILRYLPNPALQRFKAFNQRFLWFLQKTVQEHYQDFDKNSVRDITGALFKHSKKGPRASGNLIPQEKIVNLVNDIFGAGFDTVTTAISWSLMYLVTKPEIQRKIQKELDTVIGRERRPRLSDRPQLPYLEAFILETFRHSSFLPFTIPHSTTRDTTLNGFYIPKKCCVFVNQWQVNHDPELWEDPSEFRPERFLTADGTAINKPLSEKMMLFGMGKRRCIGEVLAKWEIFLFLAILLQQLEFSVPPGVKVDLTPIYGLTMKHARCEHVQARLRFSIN
In short: (§4)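 Reversible inhibition of the major CYP enzymes tested in human liver microsomes using established protocols.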

[12] = biological target: T2, Cytochrome P450 2C8 (Homo sapiens, UniProt P10632); test: Reversible inhibition of CYP2C8 amodiaquine-N-deethylase activity in human liver microsomes by LC-MS/MS analysis; assay type: ADME; in short: as §4
T2 sequence (P10632 whole entry): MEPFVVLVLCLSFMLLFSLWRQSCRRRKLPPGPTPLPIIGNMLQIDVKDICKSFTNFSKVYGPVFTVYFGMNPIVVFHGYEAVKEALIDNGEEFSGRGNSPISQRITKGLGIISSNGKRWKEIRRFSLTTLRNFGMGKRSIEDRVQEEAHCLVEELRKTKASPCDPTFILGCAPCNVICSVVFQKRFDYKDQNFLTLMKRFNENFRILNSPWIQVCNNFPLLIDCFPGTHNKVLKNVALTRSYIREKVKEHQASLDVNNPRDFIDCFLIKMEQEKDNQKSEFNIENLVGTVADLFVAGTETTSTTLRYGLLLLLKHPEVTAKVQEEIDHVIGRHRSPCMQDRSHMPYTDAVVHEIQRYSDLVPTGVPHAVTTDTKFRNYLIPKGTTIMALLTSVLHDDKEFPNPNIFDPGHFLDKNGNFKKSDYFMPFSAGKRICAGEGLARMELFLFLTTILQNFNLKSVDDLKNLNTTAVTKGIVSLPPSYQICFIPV

[13] = biological target: T3, Cytochrome P450 2C9 (Homo sapiens, UniProt P11712); test: Reversible inhibition of CYP2C9 in human liver microsomes by LC-MS/MS analysis; assay type: ADME; in short: as §4
[14] = biological target: T4, Cytochrome P450 2C19 (Homo sapiens, UniProt P33261); test: Reversible inhibition of CYP2C19 (S)-Mephenytoin 4'-hydroxylase activity in human liver microsomes by LC-MS/MS analysis; assay type: ADME; in short: as §4
[15] = biological target: T3, Cytochrome P450 2C9; test: Time-dependent inhibition of CYP2C9 in human liver microsomes; assay type: ADME
In short: (§5)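 Time- and concentration-dependent CYP inhibition assessed by an IC₅₀ shift assay in human liver microsomes.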

[16] = biological target: T4, Cytochrome P450 2C19; test: Time-dependent inhibition of CYP2C19 in human liver microsomes; assay type: ADME; in short: as §5
[17] = biological target: Cytochrome P450 3A4 (Homo sapiens, UniProt P08684); test: Time-dependent inhibition of CYP3A4 in human liver microsomes; assay type: ADME; in short: as §5
[18] = Fraction unbound in human plasma at 2 uM by equilibrium dialysis method; assay type: ADME, cell-free; in short: as §3
[19] = Drug excretion in Beagle dog urine at 1 mg/kg, iv; assay type: ADME, organism-based, Canis lupus familiaris; conditions: read-out: Drug excretion
In short: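 Male animals (beagle dogs 12 kg, Wistar-Han rats 250 g, cynomolgus monkeys 7 kg), fasted overnight and fed 1.0 or 2.0 h after dosing, water ad libitum. Dosed iv at 1 mg/kg in saline or 12% sulfobutyl ether β-cyclodextrin. Fraction of the iv dose excreted unchanged in urine.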

[20] = tested on: Cynomolgus monkey; test: In vivo inhibition of MPO in LPS-stimulated po dosed cynomolgous monkey administered 1 hr post LPS challenge measured after 2 hrs; assay type: functional, organism-based; conditions: Macaca fascicularis
In short: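 Randomized crossover design in cynomolgus monkeys given iv LPS, then oral vehicle or compound (5, 20, 80 mg/kg) 1 h later. Heparinized plasma collected 2 h after dosing. Total MPO captured on anti-MPO antibody plates, plasma exchanged for drug-free medium, and residual activity read by Amplex Red peroxidation. EC₅₀ from a mixed-effect sigmoid model of exposure versus activity.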

T3 sequence (P11712 whole entry): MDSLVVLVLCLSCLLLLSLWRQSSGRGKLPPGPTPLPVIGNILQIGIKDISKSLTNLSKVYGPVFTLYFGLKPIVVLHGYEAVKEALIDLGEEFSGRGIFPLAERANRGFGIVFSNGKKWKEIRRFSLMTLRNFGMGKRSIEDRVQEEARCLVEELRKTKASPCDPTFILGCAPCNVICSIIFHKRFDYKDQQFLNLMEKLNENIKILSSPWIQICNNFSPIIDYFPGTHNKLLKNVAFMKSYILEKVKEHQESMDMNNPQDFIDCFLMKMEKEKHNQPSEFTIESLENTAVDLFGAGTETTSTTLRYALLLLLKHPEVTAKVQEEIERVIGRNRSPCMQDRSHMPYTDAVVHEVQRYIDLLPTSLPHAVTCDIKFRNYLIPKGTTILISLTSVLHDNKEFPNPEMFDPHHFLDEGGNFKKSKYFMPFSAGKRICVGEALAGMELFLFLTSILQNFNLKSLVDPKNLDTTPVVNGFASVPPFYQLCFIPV
T4 sequence (P33261 whole entry): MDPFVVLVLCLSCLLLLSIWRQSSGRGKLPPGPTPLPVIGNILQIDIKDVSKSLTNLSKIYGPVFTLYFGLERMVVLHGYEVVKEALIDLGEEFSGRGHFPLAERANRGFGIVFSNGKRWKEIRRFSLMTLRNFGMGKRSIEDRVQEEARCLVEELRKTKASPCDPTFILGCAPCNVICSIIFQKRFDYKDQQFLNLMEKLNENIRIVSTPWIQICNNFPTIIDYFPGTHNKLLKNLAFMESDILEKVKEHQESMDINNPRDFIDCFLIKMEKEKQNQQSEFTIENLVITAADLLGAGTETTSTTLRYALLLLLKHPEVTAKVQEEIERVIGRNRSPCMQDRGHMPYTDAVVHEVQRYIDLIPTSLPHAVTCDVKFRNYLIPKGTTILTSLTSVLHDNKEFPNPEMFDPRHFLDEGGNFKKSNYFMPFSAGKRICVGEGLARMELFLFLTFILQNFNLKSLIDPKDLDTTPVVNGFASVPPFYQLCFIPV
Cytochrome P450 3A4, sequence (P08684 whole entry): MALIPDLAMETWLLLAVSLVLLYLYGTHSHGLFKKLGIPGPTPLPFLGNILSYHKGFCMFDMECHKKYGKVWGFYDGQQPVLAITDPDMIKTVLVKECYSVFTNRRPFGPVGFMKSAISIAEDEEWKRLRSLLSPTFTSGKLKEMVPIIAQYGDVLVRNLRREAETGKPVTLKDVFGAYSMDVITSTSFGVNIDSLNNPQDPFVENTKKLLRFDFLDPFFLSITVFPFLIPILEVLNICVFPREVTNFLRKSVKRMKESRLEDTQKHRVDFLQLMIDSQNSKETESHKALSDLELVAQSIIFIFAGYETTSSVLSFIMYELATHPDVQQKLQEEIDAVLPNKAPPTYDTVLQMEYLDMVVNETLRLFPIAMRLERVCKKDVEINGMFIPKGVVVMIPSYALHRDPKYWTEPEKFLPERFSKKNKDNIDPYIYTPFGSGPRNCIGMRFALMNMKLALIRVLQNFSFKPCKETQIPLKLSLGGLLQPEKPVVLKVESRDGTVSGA

| Structure (SMILES) | Drug metabolism [1] | clearance [2] [mL/min/kg] | clearance [3] [mL/min/kg] | half-life [4] [h] | bioavailability [5] [%] | bioavailability [6] [%] | fraction unbound at 2 µM [7] | fraction unbound at 2 µM [8] | fraction unbound at 2 µM [9] | fraction unbound at 2 µM [10] | IC50 [11] [µM] | IC50 [12] [µM] | IC50 [13] [µM] | IC50 [14] [µM] | IC50 [15] [µM] | IC50 [16] [µM] | IC50 [17] [µM] | fraction unbound at 2 µM [18] | dose excreted [19] [%] | EC50 [20] [µM] |
| --- | --- | --- | --- | --- | --- | --- | --- | --- | --- | --- | --- | --- | --- | --- | --- | --- | --- | --- | --- | --- |
| COc1ccc(-c2cc(=O)[nH]c(=S)n2CCO)c(OC)c1 | metabolite_detected | – | – | – | – | – | – | – | – | – | – | – | – | – | – | – | – | – | – | – |
| COc1ccc(Cl)cc1-c1cc(=O)[nH]c(=S)n1CC(N)=O [PF-06282999] | – | 10.1 | 10.3 | 3.28 | 100 | 76 | 0.451 | 0.447 | 0.46 | 0.536 | > 100 | > 100 | > 100 | > 100 | > 100 | > 100 | > 100 | 0.376 | 26 | 3.8 |
